Data taken from ChEMBL document CHEMBL3272343, “Etodolic acid and related compounds. Chemistry and antiinflammatory actions of some potent di- and trisubstituted 1, 3, 4, 9-tetrahydropyrano[3, 4-b]indole-1-acetic acids” (J Med Chem, 1976).
Activity calls are given as the source filed them. The rule behind the calls is not given here.

How the values were obtained:
[1] = tested on: Rattus norvegicus; experiment: Antiinflammatory activity in rat assessed as inhibition of adjuvant-induced arthritis administered for 9 days into foot pad 14 days after adjuvant challenge measured on day 22 by mercury displacement analysis; assay type: functional
Outline: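 Oral dosing in groups of six rats with established adjuvant arthritis (Mycobacterium butyricum in mineral oil, injected into left hind foot pad). Treatment ran from day 14 to day 22 (9 po administrations). Injected-paw volume was measured by mercury displacement. A decrease of 0.5 ml or more counted as a therapeutic effect. ED50 was derived by probit analysis of responder counts. Maximum screening dose was 100 mg/kg.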

[2] = Gastrointestinal toxicity in 8 hrs starved po dosed Charles River rat assessed as ulcerogenic effect after 18 hrs; assay type: organism-based; conditions: in vivo, read-out: UD50
Outline: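 Acute ulcerogenicity in male Charles River rats (180–200 g), housed in individual cages and starved 8 hr before oral dosing. UD50 was calculated graphically.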

[3] = tested on: Rattus norvegicus; experiment: Antiinflammatory activity in rat assessed as inhibition of adjuvant-induced arthritis at 20 mg/kg administered for 9 days into foot pad 14 days after adjuvant challenge measured on day 22 by mercury displacement analysis; assay type: functional, organism-based; design: dose 20 mg/kg
Outline: (§1)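 Therapeutic test in groups of six rats with adjuvant arthritis (Mycobacterium butyricum in mineral oil, left hind foot pad). Oral treatment ran from day 14 to day 22 (9 po doses). Injected-paw volume was measured by mercury displacement. Rats whose paw shrank by 0.5 ml or more were scored as showing a therapeutic effect; smaller changes counted as negative.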

[4] = Therapeutic index, ratio of UD50 for 8 hrs starved po dosed Charles River rat to ED50 for rat assessed as inhibition of adjuvant-induced arthritis; assay type: organism-based; conditions: in vivo, read-out: TI
Outline: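 Ratio of UD50 to ED50. UD50 came from starved (8 hr) male Charles River rats dosed orally and was calculated graphically. ED50 came from the 9-dose oral adjuvant-arthritis therapeutic test (day 14–22, mercury-displacement paw volume, ≥0.5 ml decrease as responder) and was derived by probit analysis.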

[5] = tested on: Rattus norvegicus; experiment: Antiinflammatory activity in po dosed rat assessed as inhibition of carrageenin-induced paw edema; assay type: functional
[6] = tested on: Rattus norvegicus; experiment: Antiinflammatory activity in rat assessed as inhibition of adjuvant-induced arthritis at 25 mg/kg administered for 9 days into foot pad 14 days after adjuvant challenge measured on day 22 by mercury displacement analysis; assay type: functional, organism-based; design: dose 25 mg/kg; outline: as §1
[7] = tested on: Rattus norvegicus; experiment: Antiinflammatory activity in rat assessed as inhibition of adjuvant-induced arthritis at 50 mg/kg administered for 9 days into foot pad 14 days after adjuvant challenge measured on day 22 by mercury displacement analysis; assay type: functional, organism-based; design: dose 50 mg/kg; outline: as §1

| Structure (SMILES) | ED50 [1] | further results |
| --- | --- | --- |
| CCC1(CC(=O)O)OCCc2c1[nH]c1c(OC)ccc(OC)c21 (centres undefined) | 100 mg/kg |  |
| CCCC1(CC(=O)O)OCCc2c1[nH]c1c(C)c(Cl)ccc21 (centres undefined) | 3.4 mg/kg |  |
| CCCCC1C(=O)N(c2ccccc2)N(c2ccccc2)C1=O [PHENYLBUTAZONE] | 5.4 mg/kg | TD50 at 18 h [2]: 100 mg/kg |
| CCC1(CC(=O)O)OCCc2c1[nH]c1cccc(C)c21 (centres undefined) | 11 mg/kg |  |
| CCCCc1cccc2c3c([nH]c12)C(CC)(CC(=O)O)OCC3 (centres undefined) |  | inhibition [3]: inactive |
| COc1ccc2c(c1)c(CC(=O)O)c(C)n2C(=O)c1ccc(Cl)cc1 [INDOMETHACIN] | 0.2 mg/kg | selectivity ratio [4]: 30; TD50 at 18 h [2]: 6 mg/kg; ED30 [5]: 1.3 mg/kg |
| CCC1(CC(=O)O)OCCc2c1[nH]c1cc(Cl)ccc21 (centres undefined) | 3.2 mg/kg |  |
| CCCc1cccc2c3c([nH]c12)C(CCC)(CC(=O)O)OCC3 (centres undefined) | 6 mg/kg |  |
| CCCC1(CC(=O)O)OCCc2c1[nH]c1cccc(Cl)c21 (centres undefined) | > 25 mg/kg |  |
| CCCC1(CC(=O)O)OCCc2c1[nH]c1ccc(C)cc21 (centres undefined) |  | inhibition [6]: inactive |
| CCC1(CC(=O)O)OCCc2c1[nH]c1c(Cl)c(Cl)ccc21 (centres undefined) | 1.1 mg/kg |  |
| CCC1(CC(=O)O)OCCc2c1[nH]c1c(C3CC3)cccc21 (centres undefined) | 1 mg/kg |  |
| CCC1(CC(=O)O)OCCc2c1[nH]c1cc(C(F)(F)F)ccc21 (centres undefined) | 1.2 mg/kg |  |
| CCCC1(CC(=O)O)OCCc2c1[nH]c1cc(OC)ccc21 (centres undefined) |  | inhibition [6]: inactive |
| CCC1(CC(=O)O)OCCc2c1[nH]c1c(C(C)(C)C)cccc21 (centres undefined) | 1.9 mg/kg |  |
| CCC1(CC(=O)O)OCCc2c1[nH]c1c(C3CCCCC3)cccc21 (centres undefined) | > 10 mg/kg |  |
| CCCC1(CC(=O)O)OCCc2c1[nH]c1c(C)cccc21 (centres undefined) | 11.8 mg/kg |  |
| CCC1(CC(=O)O)OCCc2c1[nH]c1c(C)c(Cl)ccc21 (centres undefined) | 0.6 mg/kg | selectivity ratio [4]: 41; TD50 at 18 h [2]: 25 mg/kg; ED30 [5]: 15 mg/kg |
| CCC1(CC(=O)O)OCCc2c1[nH]c1c(Cl)ccc(Cl)c21 (centres undefined) | 5.5 mg/kg |  |
| CCCC1(CC(=O)O)OCCc2c1[nH]c1cc(Cl)ccc21 (centres undefined) | 3.7 mg/kg |  |

| Structure (SMILES) | ED50 [1] | further results |
| --- | --- | --- |
| CCC1(CC(=O)O)OCCc2c1[nH]c1cccc(Cl)c21 (centres undefined) | 7 mg/kg |  |
| CCCC1(CC(=O)O)OCCc2c1[nH]c1c(CC)cccc21 (centres undefined) | 7.4 mg/kg |  |
| CCC1(CC(=O)O)OCCc2c1[nH]c1c(C(C)C)cccc21 (centres undefined) | 1.6 mg/kg |  |
| CCC1(CC(=O)O)OCCc2c1[nH]c1c(C)c(F)ccc21 (centres undefined) | 0.9 mg/kg | selectivity ratio [4]: 29; TD50 at 18 h [2]: 26 mg/kg; ED30 [5]: 37 mg/kg |
| CCC1(CC(=O)O)OCCc2c1[nH]c1c(Cl)cccc21 (centres undefined) | 2.4 mg/kg |  |
| CCCC1(CC(=O)O)OCCc2c1[nH]c1cccc(C)c21 (centres undefined) | 10 mg/kg |  |
| CCC1(CC(=O)O)OCCc2c1[nH]c1c(C3CCCC3)cccc21 (centres undefined) | > 5 mg/kg |  |
| CCCc1cccc2c3c([nH]c12)C(CC)(CC(=O)O)OCC3 (centres undefined) | 0.4 mg/kg | selectivity ratio [4]: 50; TD50 at 18 h [2]: 20 mg/kg; ED30 [5]: 10 mg/kg |
| CCC1(CC(=O)O)OCCc2c1[nH]c1ccc(F)cc21 (centres undefined) | 5 mg/kg |  |
| CCC1(CC(=O)O)OCCc2c1[nH]c1c(CC(C)C)cccc21 (centres undefined) | 5 mg/kg |  |
| CCc1cccc2c3c([nH]c12)C(CC)(CC(=O)O)OCC3 (centres undefined) [ETODOLAC] | 0.7 mg/kg | selectivity ratio [4]: 85; TD50 at 18 h [2]: 60 mg/kg |
| CCC1(CC(=O)O)OCCc2c1[nH]c1c(C)ccc(C)c21 (centres undefined) | 3.2 mg/kg |  |
| CCC1(CC(=O)O)OCCc2c1[nH]c1c(C)cccc21 (centres undefined) | 4.3 mg/kg |  |
| CCCC1(CC(=O)O)OCCc2c1[nH]c1cc(C)ccc21 (centres undefined) |  | inhibition [7]: inactive |
| CCC1(CC(=O)O)OCCc2c1[nH]c1c(OC)cccc21 (centres undefined) |  | Activity [6]: inactive |
| CCC1(CC(=O)O)OCCc2c1[nH]c1cc(F)ccc21 (centres undefined) | 3 mg/kg |  |
| CCC(C)c1cccc2c3c([nH]c12)C(CC)(CC(=O)O)OCC3 (centres undefined) | 2.6 mg/kg |  |
| CCC1(CC(=O)O)OCCc2c1[nH]c1c(Cl)c(C)ccc21 (centres undefined) | 4.1 mg/kg |  |
| CCC1(CC(=O)O)OCCc2c1[nH]c1ccc(Br)cc21 (centres undefined) |  | inhibition [6]: inactive |
